We go through 23 molecules from ChEMBL document CHEMBL1687739 (Antimicrob Agents Chemother, 2009).

One series has as its system Leishmania donovani. As to the kind of experiment: Antileishmanial activity against Leishmania donovani MHOM/ET/67/L82 amastigote after 72 hrs. It counts as functional, organism-based. The following applies: MHOM/ET/67/L82, 72 h. Summed up: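 Axenic amastigotes were grown at 37°C under 5% CO2 in SM medium, pH 5.4, with 10% heat-inactivated FBS. 10^5 per well were exposed 72 h to serial dilutions (30 to 0.041 μg/ml). Alamar Blue was added for 2 h, then fluorescence read at ex 536/em 588 nm as % of control. IC50 came from sigmoidal curves. Duplicates, repeated at least once.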

The nature of series [1]: Cytotoxicity against rat L6 cells after 72 hrs by microplate alamar blue assay. It counts as cell-based. Summed up:
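Rat skeletal myoblast L-6 cells, 4 × 10^4/well in RPMI 1640 with L-glutamine and 10% FBS, were given seven threefold dilutions (90 to 0.123 μg/ml) for 72 h. Alamar Blue was added for 2 h and fluorescence read at ex 536/em 588 nm. Tested in duplicate, assay repeated at least once.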
Background: The colour change of resazurin is a common sign of viable cells or microbes.

A further series relates to Plasmodium falciparum. The experiment in a line: Antiplasmodial activity against erythrocytic stage of chloroquine - and pyrimethamine-resistant Plasmodium falciparum K1 assessed as [3H]hypoxanthine incorporation after 48 hrs. Format: functional, organism-based. Summed up:
(§1)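 K1 erythrocytic stages were cultured in hypoxanthine-free RPMI 1640 with Albumax, A+ RBC at 2.5% hematocrit and 0.3% parasitemia. DMSO stocks were 10 mg/ml; seven twofold dilutions covered 5 to 0.156 μg/ml. Plates were held at 37°C in 4% CO2/3% O2/93% N2 for 48 h, then 0.5 μCi [3H]hypoxanthine was added for 24 h and scintillation counted. IC50 from sigmoidal curves. SI = L-6 CC50/IC50.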

A short description of series [2]: Selectivity index, CC50 for rat L-6 cells to IC50 for Trypanosoma brucei rhodesiense ST1B900 trypomastigote […]. Format: functional. Summed up: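 Bloodstream-form STIB900, 10^4/well in supplemented MEM with 15% heat-inactivated horse serum, were exposed to seven threefold dilutions (90 to 0.123 μg/ml) for 72 h at 37°C, 5% CO2. Alamar Blue was added for 2–4 h, then fluorescence read at ex 536/em 588 nm. SI = L-6 CC50/IC50. Duplicates, repeated at least once.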

Series [3] in a line: Selectivity index, CC50 for rat L-6 cells to IC50 for Trypanosoma cruzi Tulahuen C2C4 trypomastigote. It counts as functional. Summed up: (§2)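 T. cruzi Tulahuen C2C4 (LacZ) trypomastigotes, 5,000/well, were added to rat L-6 myoblasts seeded 24 h earlier in RPMI 1640 with 10% FBS. After 48 h the medium was replaced with seven threefold drug dilutions (90 to 0.123 μg/ml) and incubated 96 h. CPRG-Nonidet was added and read at 540 nm after 2–6 h to give IC50. Duplicates, assay repeated at least once. SI = L-6 CC50/parasite IC50.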

Series [4] in a line: Selectivity index, CC50 for rat L-6 cells to IC50 for erythrocytic stage of chloroquine - and pyrimethamine-resistant Plasmodium falciparum K1. It counts as functional. An outline of the steps:
as §1

The subject of another series is Trypanosoma cruzi. As to the kind of experiment: Antitrypanosomal activity against Trypanosoma cruzi Tulahuen C2C4 trypomastigote after 48 hrs. It counts as functional, organism-based. To be noted: Tulahuen C2C4, 48 h. Summed up: as §2
Series [5] relates to Trypanosoma brucei rhodesiense. As to the kind of experiment: Antitrypanosomal activity against Trypanosoma brucei rhodesiense ST1B900 trypomastigote infected in NMR1 mouse assessed as survival of mouse at 50 mg/kg, ip administered on day 3 post infection for 4 days. Set-up: dose 50 mg/kg. It counts as functional, organism-based.

Calls of active or inactive are those of the source. The calls are words filed in the database; no cut-off is given here.

For the molecule `CC(C)(C)OC(=O)NCCCCCCCCCCCCNC1CCN(CCc2ccccc2)CC1`, the IC50 (as a rule, the midpoint of a concentration-inhibition curve) with Leishmania donovani stood at 17.8 µM; in the series on Plasmodium falciparum, 0.32 µM; with Trypanosoma cruzi, 3.16 µM. Further, the CC50 (as a rule, the concentration giving 50% cytotoxicity) at 72 h in series [1] was 8.2 µM. Besides, the figures for the “Selectivity Index” value in series [2], in series [3] and in series [4] were 52, less than 3 and 25, respectively.
Consider `O=[N+]([O-])c1cccc(NC2CCN(CCc3ccccc3)CC2)c1`, for which the IC50 amounted to 23.2 µM with Leishmania donovani, 10.6 µM in the series with Plasmodium falciparum and 46.1 µM in the series with Trypanosoma cruzi. This molecule also came in with a CC50 at 72 h in series [1] of 257 µM.
Molecule `CCCCCCCCCCCCCNC(=N)N.O=S(=O)(O)O` [AMINO(TRIDECYLAMINO)METHANIMINIUM HYDROGENSULFATE] gave a cytotoxic concentration (CC50) at 72 h in series [1] of 19.6 µM. In addition, the IC50 in the series with Plasmodium falciparum worked out at 7.98 µM. Moreover, the “Selectivity Index” value in series [4] is given as 2.4.
Consider `CCC(=O)N(CCCCCCN/C(=N/C(=O)OC(C)(C)C)NC(=O)OC(C)(C)C)C1CCN(CCc2ccccc2)CC1`, for which the figures for the IC50 with Leishmania donovani, with Plasmodium falciparum and in the series with Trypanosoma cruzi were 13.2 µM, 0.85 µM and 23.2 µM, respectively. The molecule also displayed a CC50 at 72 h in series [1] of 24.9 µM. For the same molecule, in series [4], the “Selectivity Index” value is 29.
With `CC(C)(C)OC(=O)NCCCCCCCCNC1CCN(CCc2ccccc2)CC1`, the figures for the IC50 with Leishmania donovani, in the series with Plasmodium falciparum and in the series with Trypanosoma cruzi were more than 69 µM, 0.62 µM and 5.72 µM, respectively. In addition, the outcome in series [5] was inactive. For the same molecule, in series [1], the CC50 at 72 h is 15.5 µM. Besides, the entries for the “Selectivity Index” value in series [2], in series [3] and in series [4] were 130, less than 3 and 25, respectively.
Turning to `CC(C)(C)OC(=O)NCCCCCCCNC1CCN(CCc2ccccc2)CC1`, the IC50 was more than 72 µM in the series on Leishmania donovani, 0.77 µM in the series on Plasmodium falciparum and 11.9 µM with Trypanosoma cruzi. In addition, the CC50 at 72 h in series [1] is 32.9 µM. In addition, the “Selectivity Index” value is reported as 41 in series [2] and 42 in series [4].
`CC(C)(C)OC(=O)NCCNC1CCN(CCc2ccccc2)CC1`: the figures for the IC50 in the series with Leishmania donovani, in the series on Plasmodium falciparum and with Trypanosoma cruzi were 81.2 µM, 2.06 µM and 55.5 µM, respectively. The molecule also gave a CC50 at 72 h in series [1] of 174 µM.
As for `N=C(N)NCCCCCCCCNC(=N)N.O=S(=O)(O)O`, in series [1], the CC50 at 72 h was more than 276 µM. Moreover, the IC50 in the series on Plasmodium falciparum turned out to be 0.106 µM. In addition, in series [4], the “Selectivity Index” value was more than 2608.
Take `CCC(=O)N(CCCCCCCCN/C(=N/C(=O)OC(C)(C)C)NC(=O)OC(C)(C)C)C1CCN(CCc2ccccc2)CC1`: the IC50 in the series with Leishmania donovani came out at 14.8 µM; in the series with Plasmodium falciparum it was 0.6 µM; with Trypanosoma cruzi it was 12.3 µM. In series [1], the CC50 at 72 h is 21.5 µM. Also, the “Selectivity Index” value in series [4] came out at 35.
For the molecule `CC(C)(C)OC(=O)NCCCCCNC1CCN(CCc2ccccc2)CC1`, the values for the IC50 in the series on Leishmania donovani, in the series on Plasmodium falciparum and in the series on Trypanosoma cruzi were more than 77 µM, 1.53 µM and 69 µM, respectively. This molecule also had a CC50 at 72 h in series [1] of 95.6 µM.
As for `CCC(=O)N(CCCCCCCCCCCCN/C(=N/C(=O)OC(C)(C)C)NC(=O)OC(C)(C)C)C1CCN(CCc2ccccc2)CC1`, the results for the IC50 in the series on Leishmania donovani, with Plasmodium falciparum and in the series with Trypanosoma cruzi were 5.78 µM, 0.41 µM and 5.2 µM, respectively. The same molecule returned a CC50 at 72 h in series [1] of 7.54 µM. The “Selectivity Index” value in series [3] is recorded as less than 3; in series [4], 18.
Take `CC(C)(C)OC(=O)NCCCNC1CCN(CCc2ccccc2)CC1`: the half-inhibitory concentration (IC50) in the series on Leishmania donovani amounted to 68.9 µM; in the series with Plasmodium falciparum it was 2.08 µM; in the series with Trypanosoma cruzi it was 55.4 µM. Also, the CC50 at 72 h in series [1] amounted to 129 µM.
With `CC(C)(C)OC(=O)NCCCCCCCCCNC1CCN(CCc2ccccc2)CC1`, the IC50 was more than 67 µM in the series on Leishmania donovani, 0.36 µM with Plasmodium falciparum and 3.73 µM with Trypanosoma cruzi. The same molecule displayed a CC50 at 72 h in series [1] of 6.05 µM. The “Selectivity Index” value is 48 in series [2], less than 3 in series [3] and 16 in series [4].
With `CCC(=O)N(CCCCCCCCCNC(=O)OC(C)(C)C)C1CCN(CCc2ccccc2)CC1`, the results for the IC50 with Leishmania donovani, in the series on Plasmodium falciparum and with Trypanosoma cruzi were 34.8 µM, 1.43 µM and 11.7 µM, respectively. The same molecule came in with a CC50 at 72 h in series [1] of 16 µM.
On to `CC(C)(C)OC(=O)NCc1cccc(CNC2CCN(CCc3ccccc3)CC2)c1`, for which the IC50 in the series with Leishmania donovani amounted to 78.1 µM; with Plasmodium falciparum it was 1.66 µM; in the series on Trypanosoma cruzi, 17.3 µM. The molecule further showed a cytotoxic concentration (CC50) at 72 h in series [1] of 111 µM. Further, the “Selectivity Index” value in series [2] is on record as 219.
On to `CC(C)(C)OC(=O)NCCCCCCNC1CCN(CCc2ccccc2)CC1`, for which the IC50 in the series on Leishmania donovani was more than 74 µM; in the series with Plasmodium falciparum, 0.9 µM; in the series with Trypanosoma cruzi it was 28.6 µM. Besides, in series [1], half-maximal cytotoxicity (CC50 at 72 h) was put at 39.3 µM. The “Selectivity Index” value in series [2] turned out to be 36; in series [4], 43.
For the molecule `N=C(N)NCCCCCCCCCNC(=N)N.O=S(=O)(O)O`, the CC50 at 72 h in series [1] was more than 265 µM. For the same molecule, the IC50 with Plasmodium falciparum came out at 0.084 µM. In addition, in series [4], the “Selectivity Index” value was more than 3162.
For `CC(C)(C)OC(=O)NCCCCNC1CCN(CCc2ccccc2)CC1`, the IC50 with Leishmania donovani is more than 80 µM; in the series with Plasmodium falciparum it was 1.28 µM; in the series with Trypanosoma cruzi, 56.3 µM. Besides, it took 155 µM to reach half-maximal cytotoxicity in series [1] (CC50 at 72 h).
Take `CCC(=O)N(CCCCCCCCCCCCNC(=O)OC(C)(C)C)C1CCN(CCc2ccccc2)CC1`: the IC50 was 6.2 µM with Leishmania donovani, 1.32 µM in the series on Plasmodium falciparum and 8.07 µM with Trypanosoma cruzi. The molecule also had a CC50 at 72 h in series [1] of 13.8 µM. Moreover, in series [3], the “Selectivity Index” value is less than 3.
`N=C(N)NCCCCCCNC(=N)N.O=S(=O)(O)O`: the CC50 at 72 h in series [1] is more than 302 µM. Moreover, the half-maximal inhibitory concentration (IC50) in the series with Plasmodium falciparum is 0.445 µM. Moreover, the “Selectivity Index” value in series [4] is listed as more than 679.
On to `CCC(=O)N(CCCN/C(=N/C(=O)OC(C)(C)C)NC(=O)OC(C)(C)C)C1CCN(CCc2ccccc2)CC1`, for which the IC50 was 31 µM with Leishmania donovani, 1.35 µM with Plasmodium falciparum and more than 53 µM in the series with Trypanosoma cruzi. Further, it took 80.7 µM to reach half-maximal cytotoxicity in series [1] (CC50 at 72 h).
On the same counts, the results for `CCC(=O)N(CCN/C(=N/C(=O)OC(C)(C)C)NC(=O)OC(C)(C)C)C1CCN(CCc2ccccc2)CC1` are 19.1 µM, 1.85 µM, 36.8 µM and 35.6 µM.
In turn, `CCCCCCCCCCCCCCCCOP(=O)([O-])OCC[N+](C)(C)C` [MILTEFOSINE] showed an IC50 with Leishmania donovani of 0.205 µM.
